Assay results reported in ChEMBL document CHEMBL1153988 (J Med Chem, 2009).

Tests used:
Mus musculus [1] = experiment: Anticonvulsant activity in ip dosed CF1 albino mouse assessed as protection against 44 mA-current-induced seizure by 6Hz psychomotor seizure test; assay type: functional
Method in brief: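 In the 6 Hz psychomotor seizure test, male CF no. 1 albino mice (18-25 g) received the compound ip in 0.5% methylcellulose. Stimulation was at 32 or 44 mA. Doses were varied to give 3-4 points between 0% and 100% protection, and ED50 with 95% confidence interval came from probit analysis.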

Mus musculus [2] = experiment: Teratogenic effect in SWV mouse assessed as dead fetuses at 301 mg/kg, ip administered on morning of day 8 of gestation; assay type: toxicity, organism-based; parameters: dose 301 mg/kg, route intraperitoneal; details: in vivo
Mus musculus [3] = experiment: Teratogenic effect in SWV mouse assessed as dead fetuses at 600 mg/kg, ip administered on morning of day 8 of gestation; assay type: toxicity, organism-based; parameters: dose 600 mg/kg, route intraperitoneal; details: in vivo
Mus musculus [4] = experiment: Teratogenic effect in SWV mouse assessed as live fetuses at 301 mg/kg, ip administered on morning of day 8 of gestation; assay type: toxicity, organism-based; parameters: dose 301 mg/kg, route intraperitoneal; details: in vivo
Method in brief: (§1)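 Inbred SWV mouse strain, highly susceptible to valproate-induced neural tube defects. Each pregnant dam received a single ip injection on gestation day 8.5. Test compounds spanned 1.8-4.2 mmol/kg, the reference drug was given as its sodium salt, and controls received 25% aqueous Cremophor EL. Groups were compared by Fisher's exact test (p < 0.05).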

Mus musculus [5] = experiment: Teratogenic effect in SWV mouse assessed as resorptions at 301 mg/kg, ip administered on morning of day 8 of gestation; assay type: toxicity, organism-based; parameters: dose 301 mg/kg, route intraperitoneal; details: in vivo; method in brief: as §1
Mus musculus [6] = experiment: Teratogenic effect in SWV mouse assessed as resorptions at 600 mg/kg, ip administered on morning of day 8 of gestation; assay type: toxicity, organism-based; parameters: dose 600 mg/kg, route intraperitoneal; details: in vivo; method in brief: as §1
Mus musculus [7] = experiment: Teratogenic effect in SWV mouse assessed as resorptions at 452 mg/kg, ip administered on morning of day 8 of gestation; assay type: toxicity, organism-based; parameters: dose 452 mg/kg, route intraperitoneal; details: in vivo; method in brief: as §1
Mus musculus [8] = experiment: Teratogenic effect in SWV mouse assessed as live fetuses at 600 mg/kg, ip administered on morning of day 8 of gestation; assay type: toxicity, organism-based; parameters: dose 600 mg/kg, route intraperitoneal; details: in vivo; method in brief: as §1
Mus musculus [9] = experiment: Teratogenic effect in SWV mouse assessed as number of implants at 301 mg/kg, ip administered on morning of day 8 of gestation; assay type: toxicity, organism-based; parameters: dose 301 mg/kg, route intraperitoneal; details: in vivo; method in brief: as §1
Rattus norvegicus = experiment: Anticonvulsant activity in po dosed albino Sprague-Dawley rat assessed as protection against scMet-induced seizures; assay type: functional
Method in brief: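 Male Sprague-Dawley albino rats (100-150 g) were dosed orally in 0.5% methylcellulose and tested by MES or by sc pentylenetetrazol (2.82% in 0.9% saline). Doses were varied to give 3-4 points between 0% and 100% protection. ED50 and 95% confidence intervals came from probit analysis.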

Mus musculus [10] = experiment: Teratogenic effect in SWV mouse assessed as live fetuses at 452 mg/kg, ip administered on morning of day 8 of gestation; assay type: toxicity, organism-based; parameters: dose 452 mg/kg, route intraperitoneal; details: in vivo; method in brief: as §1
Mus musculus [11] = experiment: Teratogenic effect in VPA-induced SWV mouse assessed as fetuses with neural tube deffects at 301 mg/kg, ip administered on morning of day 8 of gestation; assay type: toxicity, organism-based; parameters: dose 301 mg/kg, route intraperitoneal; details: in vivo; method in brief: as §1
Mus musculus [12] = experiment: Teratogenic effect in SWV mouse assessed as number of litters at 301 mg/kg, ip administered on morning of day 8 of gestation; assay type: toxicity, organism-based; parameters: dose 301 mg/kg, route intraperitoneal; details: in vivo; method in brief: as §1
Mus musculus [13] = experiment: Teratogenic effect in SWV mouse assessed as number of litters at 452 mg/kg, ip administered on morning of day 8 of gestation; assay type: toxicity, organism-based; parameters: dose 452 mg/kg, route intraperitoneal; details: in vivo; method in brief: as §1
Mus musculus [14] = experiment: Teratogenic effect in SWV mouse assessed as number of litters at 600 mg/kg, ip administered on morning of day 8 of gestation; assay type: toxicity, organism-based; parameters: dose 600 mg/kg, route intraperitoneal; details: in vivo; method in brief: as §1
Mus musculus [15] = experiment: Teratogenic effect in SWV mouse assessed as number of implants at 452 mg/kg, ip administered on morning of day 8 of gestation; assay type: toxicity, organism-based; parameters: dose 452 mg/kg, route intraperitoneal; details: in vivo; method in brief: as §1
Mus musculus [16] = experiment: Teratogenic effect in SWV mouse assessed as dead fetuses at 452 mg/kg, ip administered on morning of day 8 of gestation; assay type: toxicity, organism-based; parameters: dose 452 mg/kg, route intraperitoneal; details: in vivo
Mus musculus [17] = experiment: Teratogenic effect in SWV mouse assessed as number of implants at 600 mg/kg, ip administered on morning of day 8 of gestation; assay type: toxicity, organism-based; parameters: dose 600 mg/kg, route intraperitoneal; details: in vivo; method in brief: as §1
Mus musculus [18] = experiment: Neurotoxicity in CF1 albino mouse at 150 mg/kg, ip after 4 hrs; assay type: toxicity, organism-based; parameters: dose 150 mg/kg, route intraperitoneal; details: in vivo
Method in brief: (§2)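 Male CF no. 1 albino mice (18-25 g) received a single ip dose as a suspension in 0.5% methylcellulose. The read-out was the number of animals showing neurotoxicity (minimal motor impairment) over the number tested.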

Mus musculus [19] = experiment: Neurotoxicity in CF1 albino mouse at 150 mg/kg, ip after 0.5 hrs; assay type: toxicity, organism-based; parameters: dose 150 mg/kg, route intraperitoneal; details: in vivo; method in brief: as §2
Mus musculus [20] = experiment: Anticonvulsant activity in CF1 albino mouse assessed as protection against maximal electroshock-induced seizures at 50 mg/kg, ip after 4 hrs; assay type: functional, organism-based; parameters: dose 50 mg/kg
Method in brief: (§3)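 Adult male CF no. 1 albino mice (18-25 g). Test compound suspended in 0.5% methylcellulose and given intraperitoneally at 0.01 mL/g body weight. Maximal electroshock challenge at the stated time. Read-out is the number of animals protected over the number tested; neurotoxicity is scored in parallel.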

Mus musculus [21] = experiment: Anticonvulsant activity in CF1 albino mouse assessed as protection against maximal electroshock-induced seizures at 450 mg/kg, ip after 0.5 hrs; assay type: functional, organism-based; parameters: dose 450 mg/kg; method in brief: as §3
Mus musculus [22] = experiment: Anticonvulsant activity in CF1 albino mouse assessed as protection against maximal electroshock-induced seizures at 150 mg/kg, ip after 0.5 hrs; assay type: functional, organism-based; parameters: dose 150 mg/kg; method in brief: as §3
Mus musculus [23] = experiment: Anticonvulsant activity in CF1 albino mouse assessed as protection against maximal electroshock-induced seizures at 50 mg/kg, ip after 0.5 hrs; assay type: functional, organism-based; parameters: dose 50 mg/kg; method in brief: as §3
Mus musculus [24] = experiment: Neurotoxicity in CF1 albino mouse at 50 mg/kg, ip after 4 hrs; assay type: toxicity, organism-based; parameters: dose 50 mg/kg, route intraperitoneal; details: in vivo; method in brief: as §2
Mus musculus [25] = experiment: Anticonvulsant activity in CF1 albino mouse assessed as protection against scMet-induced seizures at 450 mg/kg, ip after 4 hrs; assay type: functional, organism-based; parameters: dose 450 mg/kg
Method in brief: (§4)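 Adult male CF no. 1 albino mice (18-25 g) dosed intraperitoneally with compound suspended in 0.5% methylcellulose (0.01 mL/g). Convulsant challenge given subcutaneously as a 0.85% pentylenetetrazol solution in 0.9% saline. Read-out is animals protected over animals tested, with neurotoxicity scored in parallel.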

Mus musculus [26] = experiment: Anticonvulsant activity in CF1 albino mouse assessed as protection against maximal electroshock-induced seizures at 150 mg/kg, ip after 4 hrs; assay type: functional, organism-based; parameters: dose 150 mg/kg; method in brief: as §3
Mus musculus [27] = experiment: Neurotoxicity in CF1 albino mouse at 450 mg/kg, ip after 4 hrs; assay type: toxicity, organism-based; parameters: dose 450 mg/kg, route intraperitoneal; details: in vivo; method in brief: as §2
Mus musculus [28] = experiment: Anticonvulsant activity in CF1 albino mouse assessed as protection against scMet-induced seizures at 150 mg/kg, ip after 0.5 hrs; assay type: functional, organism-based; parameters: dose 150 mg/kg; method in brief: as §4
Mus musculus [29] = experiment: Anticonvulsant activity in CF1 albino mouse assessed as protection against scMet-induced seizures at 450 mg/kg, ip after 0.5 hrs; assay type: functional, organism-based; parameters: dose 450 mg/kg; method in brief: as §4
Mus musculus [30] = experiment: Anticonvulsant activity in CF1 albino mouse assessed as protection against maximal electroshock-induced seizures at 450 mg/kg, ip after 4 hrs; assay type: functional, organism-based; parameters: dose 450 mg/kg; method in brief: as §3
Mus musculus [31] = experiment: Neurotoxicity in CF1 albino mouse at 50 mg/kg, ip after 0.5 hrs; assay type: toxicity, organism-based; parameters: dose 50 mg/kg, route intraperitoneal; details: in vivo; method in brief: as §2
Mus musculus [32] = experiment: Anticonvulsant activity in CF1 albino mouse assessed as protection against scMet-induced seizures at 50 mg/kg, ip after 0.5 hrs; assay type: functional, organism-based; parameters: dose 50 mg/kg; method in brief: as §4
Mus musculus [33] = experiment: Anticonvulsant activity in CF1 albino mouse assessed as protection against scMet-induced seizures at 150 mg/kg, ip after 4 hrs; assay type: functional, organism-based; parameters: dose 150 mg/kg; method in brief: as §4
Mus musculus [34] = experiment: Anticonvulsant activity in CF1 albino mouse assessed as protection against scMet-induced seizures at 50 mg/kg, ip after 4 hrs; assay type: functional, organism-based; parameters: dose 50 mg/kg; method in brief: as §4
Mus musculus [35] = experiment: Neurotoxicity in CF1 albino mouse at 450 mg/kg, ip after 0.5 hrs; assay type: toxicity, organism-based; parameters: dose 450 mg/kg, route intraperitoneal; details: in vivo; method in brief: as §2

CCCC(CCC)C(=O)O [VALPROIC ACID]
ED50 (Mus musculus [1]): 310 mg/kg
Activity (Mus musculus [2]): 2.6%
Activity (Mus musculus [3]): 10.7%
Activity (Mus musculus [4]): 86.4%
Activity (Mus musculus [5]): 11%
Activity (Mus musculus [6]): 7.6%
Activity (Mus musculus [7]): 11.3%
Activity (Mus musculus [8]): 81.7%
Activity (Mus musculus [9]): 154
ED50 (Rattus norvegicus): 646 mg/kg
Activity (Mus musculus [10]): 88.1%
Activity (Mus musculus [11]): 1.5%
Activity (Mus musculus [12]): 12
Activity (Mus musculus [13]): 13
Activity (Mus musculus [14]): 13
Activity (Mus musculus [15]): 160
Activity (Mus musculus [16]): 0.6%
Activity (Mus musculus [17]): 131

CC1(C)C(C)(C)C1(Br)C(=O)O
Activity (Mus musculus [18]): Non-toxic
Activity (Mus musculus [19]): Non-toxic
Activity (Mus musculus [20]): Non-toxic
Activity (Mus musculus [21]): Non-toxic
Activity (Mus musculus [22]): Non-toxic
Activity (Mus musculus [23]): Non-toxic
Activity (Mus musculus [24]): Non-toxic
Activity (Mus musculus [25]): Non-toxic
Activity (Mus musculus [26]): Non-toxic
Activity (Mus musculus [27]): Non-toxic
Activity (Mus musculus [28]): Non-toxic
Activity (Mus musculus [29]): Non-toxic
Activity (Mus musculus [30]): Non-toxic
Activity (Mus musculus [31]): Non-toxic
Activity (Mus musculus [32]): Non-toxic
Activity (Mus musculus [33]): Non-toxic
Activity (Mus musculus [34]): Non-toxic
Activity (Mus musculus [35]): Non-toxic
